Here are results for 4 molecules from ChEMBL document CHEMBL1240405, “Activity of a new cephalosporin, CXA-101 (FR264205), against beta-lactam-resistant Pseudomonas aeruginosa mutants selected in vitro and after antipseudomonal treatment of intensive care unit patients” (2010).

Type in all cases: functional
Experiment [1] has as its system Pseudomonas aeruginosa. As to the kind of experiment: Antimicrobial activity against beta-lactam resistant Pseudomonas aeruginosa PAO1 deficient in ampD and ampDh3 gene selected in vitro after antipseudomonal treatment of intensive care unit patient by broth microdilution method. The essentials: (§1)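 Broth microdilution MICs per CLSI M100-S18, over 0.12 to 256 μg/ml. Strains are PAO1 and its mutants. oprD mutants were selected overnight on Mueller-Hinton agar with 4 μg/ml imipenem, passaged antibiotic-free, then confirmed by oprD amplification and sequencing. PAO1 and ATCC 27853 were run alongside as quality controls.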

In experiment [2] the test system is Pseudomonas aeruginosa. As to the kind of experiment: Antimicrobial activity against beta-lactam resistant Pseudomonas aeruginosa PAOD2 harboring oprD spontaneous mutant selected in vitro after antipseudomonal treatment of intensive care unit patient by broth microdilution method. The procedure, abridged:
as §1

Experiment [3] concerns Pseudomonas aeruginosa. In words: Antimicrobial activity against beta-lactam resistant Pseudomonas aeruginosa PAO1 deficient in ampD, […] gene selected in vitro after antipseudomonal treatment of intensive care unit patient by broth microdilution method. The essentials:
as §1

Experiment [4] relates to Pseudomonas aeruginosa. In words: Antimicrobial activity against beta-lactam resistant Pseudomonas aeruginosa PAOD1 harboring oprD spontaneous mutant and deficient in dacB gene selected in vitro after antipseudomonal treatment of intensive care unit patient by broth microdilution method. The procedure, abridged: as §1
In experiment [5] the test system is Pseudomonas aeruginosa. In words: Antimicrobial activity against beta-lactam resistant Pseudomonas aeruginosa PAOD3 harboring oprD spontaneous mutant and deficient in dacB gene selected in vitro after antipseudomonal treatment of intensive care unit patient by broth microdilution method. The essentials:
as §1

The test system of experiment [6] is Pseudomonas aeruginosa. As to the kind of experiment: Antimicrobial activity against beta-lactam resistant Pseudomonas aeruginosa PAO1 by broth microdilution method. The essentials:
as §1

Experiment [7] has as its system Pseudomonas aeruginosa. As to the kind of experiment: Antimicrobial activity against beta-lactam resistant Pseudomonas aeruginosa PAOD3 harboring oprD spontaneous mutant selected in vitro after antipseudomonal treatment of intensive care unit patient by broth microdilution method. The procedure, abridged:
as §1

In experiment [8] the test system is Pseudomonas aeruginosa. As to the kind of experiment: Antimicrobial activity against beta-lactam resistant Pseudomonas aeruginosa PAO1 deficient in ampD and dacB gene selected in vitro after antipseudomonal treatment of intensive care unit patient by broth microdilution method. The procedure, abridged: as §1
For experiment [9], the system named is Pseudomonas aeruginosa. In words: Antimicrobial activity against beta-lactam resistant Pseudomonas aeruginosa PA01 deficient in dacB gene by broth microdilution method. The procedure, abridged:
as §1

Experiment [10] relates to Pseudomonas aeruginosa. As to the kind of experiment: Antimicrobial activity against beta-lactam resistant Pseudomonas aeruginosa PAOD2 harboring oprD spontaneous mutant and deficient in dacB gene selected in vitro after antipseudomonal treatment of intensive care unit patient by broth microdilution method. The essentials:
as §1

In experiment [11] the test system is Pseudomonas aeruginosa. In words: Antimicrobial activity against beta-lactam resistant beta-lactam resistant Pseudomonas aeruginosa PAOD3 harboring oprD spontaneous mutant and deficient in ampD gene selected in vitro after antipseudomonal treatment of intensive care unit patient by broth microdilution method. The essentials: as §1
The test system of experiment [12] is Pseudomonas aeruginosa. As to the kind of experiment: Antimicrobial activity against beta-lactam resistant Pseudomonas aeruginosa PAOD1 harboring oprD spontaneous mutant and deficient in ampD gene selected in vitro after antipseudomonal treatment of intensive care unit patient by broth microdilution method. The essentials: as §1
Experiment [13] relates to Pseudomonas aeruginosa. In words: Induction of ampC expression in beta-lactam resistant Pseudomonas aeruginosa PAO1 deficient in ampD and dacB gene selected in vitro after antipseudomonal treatment of intensive care unit patient at 50 ug/ml. The essentials: (§2)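 ampC expression measured by real-time RT-PCR in PAO1 and its mutants, under basal conditions and after induction with 50 μg/ml cefoxitin.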

Experiment [14] deals with Pseudomonas aeruginosa. As to the kind of experiment: Induction of ampC expression in beta-lactam resistant Pseudomonas aeruginosa PAO1 deficient in ampD gene selected in vitro after antipseudomonal treatment of intensive care unit patient at 50 ug/mL. The procedure, abridged:
as §2

In experiment [15] the test system is Pseudomonas aeruginosa. As to the kind of experiment: Induction of ampC expression in beta-lactam resistant Pseudomonas aeruginosa PA01 deficient in dacB gene at 50 ug/mL. The procedure, abridged:
as §2

The subject of experiment [16] is Pseudomonas aeruginosa. As to the kind of experiment: Induction of ampC expression in beta-lactam resistant Pseudomonas aeruginosa PAO1 deficient in ampD and ampDh3 gene selected in vitro after antipseudomonal treatment of intensive care unit patient at 50 ug/mL. The essentials: as §2
For experiment [17], the system named is Pseudomonas aeruginosa. As to the kind of experiment: Induction of ampC expression in beta-lactam resistant Pseudomonas aeruginosa PAO1 at 50 ug/mL. The essentials:
as §2

The subject of experiment [18] is Pseudomonas aeruginosa. In words: Induction of ampC expression in beta-lactam resistant Pseudomonas aeruginosa PAO1 deficient in ampD, […] gene selected in vitro after antipseudomonal treatment of intensive care unit patient at 50 ug/mL. The essentials:
as §2

Experiment [19] has as its system Pseudomonas aeruginosa. As to the kind of experiment: Antimicrobial activity against beta-lactam resistant Pseudomonas aeruginosa PAOD2 harboring oprD spontaneous mutant and deficient in ampD gene by selected in vitro after antipseudomonal treatment of intensive care unit patient by broth microdilution method. The procedure, abridged: as §1
The test system of experiment [20] is Pseudomonas aeruginosa. In words: Antimicrobial activity against beta-lactam resistant Pseudomonas aeruginosa PAO1 deficient in ampD gene selected in vitro after antipseudomonal treatment of intensive care unit patient by broth microdilution method. The essentials:
as §1

For experiment [21], the system named is Pseudomonas aeruginosa. As to the kind of experiment: Antimicrobial activity against beta-lactam resistant Pseudomonas aeruginosa PAOD1 harboring oprD spontaneous mutant selected in vitro after antipseudomonal treatment of intensive care unit patient by broth microdilution method. The essentials:
as §1

Experiment [22] concerns Pseudomonas aeruginosa. As to the kind of experiment: Antimicrobial activity against Pseudomonas aeruginosa clinical isolate assessed as resistant isolates selected in vitro after antipseudomonal treatment of intensive care unit patient by CLSI method.

SMILES strings stand for the structures. In brackets after ≈: the same amount, converted by molar mass.

Take `CO/N=C(\C(=O)N[C@@H]1C(=O)N2C(C(=O)[O-])=C(C[N+]3(C)CCCC3)CS[C@H]12)c1csc(N)n1`: the MIC amounted to 8 µg/mL (≈ 16.6 µM) in the experiment on Pseudomonas aeruginosa [1]; 2 µg/mL (≈ 4.16 µM) against Pseudomonas aeruginosa [2]; 8 µg/mL (≈ 16.6 µM) against Pseudomonas aeruginosa [3]; 32 µg/mL (≈ 66.6 µM) in the experiment on Pseudomonas aeruginosa [4]; 32 µg/mL (≈ 66.6 µM) against Pseudomonas aeruginosa [5]; 2 µg/mL (≈ 4.16 µM) in the experiment with Pseudomonas aeruginosa [6]. In addition, the MIC is 2 µg/mL (≈ 4.16 µM) against Pseudomonas aeruginosa [7]; 32 µg/mL (≈ 66.6 µM) with Pseudomonas aeruginosa [8]; 16 µg/mL (≈ 33.3 µM) with Pseudomonas aeruginosa [9]; 32 µg/mL (≈ 66.6 µM) against Pseudomonas aeruginosa [10]; 8 µg/mL (≈ 16.6 µM) with Pseudomonas aeruginosa [11]; 4 µg/mL (≈ 8.32 µM) in the experiment on Pseudomonas aeruginosa [12].

For `C[C@H]1[C@H](NC(=O)/C(=N\OC(C)(C)C(=O)O)c2csc(N)n2)C(=O)N1S(=O)(=O)O` [AZTREONAM], the MIC against Pseudomonas aeruginosa [1] was found to be 32 µg/mL (≈ 73.5 µM); with Pseudomonas aeruginosa [2], 4 µg/mL (≈ 9.19 µM); in the experiment with Pseudomonas aeruginosa [3], 32 µg/mL (≈ 73.5 µM); with Pseudomonas aeruginosa [4], 32 µg/mL (≈ 73.5 µM); in the experiment on Pseudomonas aeruginosa [5], 32 µg/mL (≈ 73.5 µM); in the experiment on Pseudomonas aeruginosa [6], 4 µg/mL (≈ 9.19 µM). For the same molecule, the MIC in the experiment on Pseudomonas aeruginosa [7] was determined as 4 µg/mL (≈ 9.19 µM); in the experiment on Pseudomonas aeruginosa [8] it was 128 µg/mL (≈ 294 µM); in the experiment with Pseudomonas aeruginosa [9], 32 µg/mL (≈ 73.5 µM); against Pseudomonas aeruginosa [10] it was 32 µg/mL (≈ 73.5 µM); in the experiment with Pseudomonas aeruginosa [11], 8 µg/mL (≈ 18.4 µM); in the experiment with Pseudomonas aeruginosa [12], 8 µg/mL (≈ 18.4 µM).

Take `CO[C@@]1(NC(=O)Cc2cccs2)C(=O)N2C(C(=O)O)=C(COC(N)=O)CS[C@@H]21` [CEFOXITIN]: the “fold change (FC)” value in the experiment on Pseudomonas aeruginosa [13] was determined as 1950; with Pseudomonas aeruginosa [14], 134; in the experiment on Pseudomonas aeruginosa [15], 232; with Pseudomonas aeruginosa [16], 1014; in the experiment on Pseudomonas aeruginosa [17], 50; in the experiment with Pseudomonas aeruginosa [18], 1105.

On to `CC(C)(O/N=C(\C(=O)N[C@@H]1C(=O)N2C(C(=O)[O-])=C(C[n+]3ccccc3)CS[C@H]12)c1csc(N)n1)C(=O)O` [CEFTAZIDIME], for which the minimal inhibitory concentration (MIC) came out at 16 µg/mL (≈ 29.3 µM) with Pseudomonas aeruginosa [19]; 32 µg/mL (≈ 58.5 µM) against Pseudomonas aeruginosa [1]; 2 µg/mL (≈ 3.66 µM) in the experiment on Pseudomonas aeruginosa [2]; 8 µg/mL (≈ 14.6 µM) in the experiment with Pseudomonas aeruginosa [20]; 32 µg/mL (≈ 58.5 µM) in the experiment with Pseudomonas aeruginosa [3]; 32 µg/mL (≈ 58.5 µM) in the experiment on Pseudomonas aeruginosa [4]. The MIC with Pseudomonas aeruginosa [5] worked out at 32 µg/mL (≈ 58.5 µM); against Pseudomonas aeruginosa [6], 2 µg/mL (≈ 3.66 µM); against Pseudomonas aeruginosa [7], 2 µg/mL (≈ 3.66 µM); against Pseudomonas aeruginosa [8], 128 µg/mL (≈ 234 µM); against Pseudomonas aeruginosa [21], 2 µg/mL (≈ 3.66 µM); against Pseudomonas aeruginosa [9], 32 µg/mL (≈ 58.5 µM). The MIC against Pseudomonas aeruginosa [10] was found to be 32 µg/mL (≈ 58.5 µM); against Pseudomonas aeruginosa [11], 16 µg/mL (≈ 29.3 µM); in the experiment with Pseudomonas aeruginosa [12] it was 16 µg/mL (≈ 29.3 µM). In addition, in the experiment on Pseudomonas aeruginosa [22], the Activity amounted to 81%.
